Assay results taken from ChEMBL document CHEMBL2176886, “Anti-AIDS agents 90. novel C-28 modified bevirimat analogues as potent HIV maturation inhibitors” (J Med Chem, 2012).
The source made the active and inactive calls. The rule behind the calls is not given here.

Legend:
[1] = tested on: Human immunodeficiency virus 1; assay: Antiviral activity against HIV1 infected in human TZM-bl cells assessed as reduction of viral entry after 48 hrs by luciferase reporter gene assay; assay type: functional, organism-based
How it was run: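 Single-round infection of TZM-bl cells (HeLa clone expressing CD4/CCR5 with HIV-1 LTR-driven firefly luciferase) with HIV-1 at 200 TCID50 mixed with test samples. After 48 h, medium was replaced with Bright-Glo reagent and luminescence read. IC50 is the concentration giving 50% RLU reduction versus virus-control wells after background subtraction.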

[2] = tested on: Liver microsomes; assay: Half life in human liver microsomes at 1 uM; assay type: ADME, Microsome
How it was run: (§1)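 Pooled human liver microsomes at 0.1 mg/mL in 0.1 M potassium phosphate pH 7.4 with 5 mM MgCl2. Compound at 1 μM final; reaction started with 1.0 mM NADPH (final) at 37 °C, duplicate incubations. Quenched with ice-cold acetonitrile at 0, 5, 15, 30, 60 min. Parent measured by LC-ESI-MS (SIM), remaining percentage relative to 0 min. t1/2 = 0.693/k from log-linear slope.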

[3] = Metabolic stability in human liver microsomes assessed as compound remaining at 1 uM after 60 mins by HPLC-MS analysis; assay type: ADME, Microsome; conditions: read-out: Stability; how it was run: as §1
[4] = tested on: Human immunodeficiency virus 1; assay: Antiviral activity against HIV1 infected in human TZM-bl cells assessed as reduction of viral […] after 48 hrs by luciferase reporter gene assay; assay type: functional, organism-based
How it was run: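 Single-round infection of TZM-bl cells (HeLa clone expressing CD4 and CCR5, HIV-1 LTR-driven firefly luciferase) with HIV-1 at 200 TCID50 mixed with samples. Luminescence read after 48 h. IC50 is the concentration giving 50% lower RLU than virus control wells, after subtracting background RLU.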

[5] = tested on: Human immunodeficiency virus 1; assay: Ratio of bevirimat IC50 to compound IC50 for HIV1 NL4-3 infected in human MT4 cells; assay type: functional
How it was run: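 MT-4 cells were infected with HIV-1 NL4-3 at MOI 0.01. Day-4 supernatant p24 was measured by ELISA. IC50 is the concentration giving 50% inhibition of replication, from averages of at least three separate experiments. The ratio divides the bevirimat IC50 by the compound IC50, both from this assay.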

[6] = Therapeutic index, ratio of CC50 for human MT4 cells to IC50 for HIV-1 NL4-3; assay type: cell-based; conditions: read-out: Ratio CC50/IC50
How it was run: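 TI calculated as CC50 (mock-infected MT-4 growth, 2 days) divided by IC50 (HIV-1 NL4-3 replication in MT-4 cells, p24 ELISA at day 4).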

[7] = tested on: Human immunodeficiency virus 1; assay: Antiviral activity against HIV1 NL4-3 infected in human MT4 cells assessed as p24 antigen level after 4 days by ELISA; assay type: functional, organism-based; conditions: Human immunodeficiency virus 1, NL4-3, MT4, 96 h
How it was run: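 MT-4 cells infected with HIV-1 NL4-3 variants at MOI 0.01; supernatants harvested day 4 post-infection for p24 antigen capture ELISA. IC50 is the concentration inhibiting replication by 50%; values are averages of at least three separate experiments.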

[8] = tested on: MT4; assay: Cytotoxicity against human MT4 cells after 2 days; assay type: cell-based; conditions: mt4, 48 h
[9] = species: Homo sapiens; assay: Elimination half life in human; assay type: ADME, organism-based; conditions: in vivo

C=C(C)[C@@H]1CC[C@]2(C(=O)N3CCN(CCCCC(=O)O)CC3)CC[C@]3(C)[C@H](CC[C@@H]4[C@@]5(C)CC[C@H](OC(=O)CC(C)(C)C(=O)O)C(C)(C)[C@@H]5CC[C@]43C)[C@@H]12
Activity [1]: inactive | t1/2 [2]: 5.45 h | remaining at 1 h, 1 µM [3]: 86.2% | Activity [4]: Active | Ratio IC50 [5]: 15 | selectivity ratio [6]: 2240 | IC50 [7]: 0.0059 µM | CC50 [8]: 13.2 µM

C=C(C)[C@@H]1CC[C@]2(C(=O)O)CC[C@]3(C)[C@H](CC[C@@H]4[C@@]5(C)CC[C@H](OC(=O)CC(C)(C)C(=O)O)C(C)(C)[C@@H]5CC[C@]43C)[C@@H]12 [BEVIRIMAT]
Activity [1]: inactive | beta t1/2 [9]: 56.3 h | selectivity ratio [6]: 171 | IC50 [7]: 0.087 µM | CC50 [8]: 14.2 µM

C=C(C)[C@@H]1CC[C@]2(C(=O)N3CCC(CCCC(=O)NCCCN4CCOCC4)CC3)CC[C@]3(C)[C@H](CC[C@@H]4[C@@]5(C)CC[C@H](OC(=O)CC(C)(C)C(=O)O)C(C)(C)[C@@H]5CC[C@]43C)[C@@H]12
Activity [1]: inactive | Ratio IC50 [5]: 3 | selectivity ratio [6]: 321 | IC50 [7]: 0.031 µM | CC50 [8]: 10 µM

C=C(C)[C@@H]1CC[C@]2(C(=O)OCOCCOC)CC[C@]3(C)[C@H](CC[C@@H]4[C@@]5(C)CC[C@H](OC(=O)CC(C)(C)C(=O)O)C(C)(C)[C@@H]5CC[C@]43C)[C@@H]12
Activity [1]: inactive | Activity [4]: Active | Ratio IC50 [5]: 2 | selectivity ratio [6]: 261 | IC50 [7]: 0.046 µM | CC50 [8]: 12.1 µM

C=C(C)[C@@H]1CC[C@]2(C(=O)N3CCC(CCCC(=O)NCCN4CCOCC4)CC3)CC[C@]3(C)[C@H](CC[C@@H]4[C@@]5(C)CC[C@H](OC(=O)CC(C)(C)C(=O)O)C(C)(C)[C@@H]5CC[C@]43C)[C@@H]12
Activity [1]: inactive | Ratio IC50 [5]: 3 | selectivity ratio [6]: 286 | IC50 [7]: 0.035 µM | CC50 [8]: 10 µM

C=C(C)[C@@H]1CC[C@]2(C(=O)N3CCN(CCCC(=O)O)CC3)CC[C@]3(C)[C@H](CC[C@@H]4[C@@]5(C)CC[C@H](OC(=O)CC(C)(C)C(=O)O)C(C)(C)[C@@H]5CC[C@]43C)[C@@H]12
Activity [1]: inactive | Ratio IC50 [5]: 7.9 | selectivity ratio [6]: 1180 | IC50 [7]: 0.011 µM | CC50 [8]: 13 µM
